In ChEMBL document CHEMBL1152649, “Synthesis, cytotoxicity and human telomerase inhibition activities of a series of 1,2-heteroannelated anthraquinones and anthra[1,2-d]imidazole-6,11-dione homologues” (2009) one finds inhibition, growth and residual activity data, which are given here for two molecules.

Activity calls are given as the source filed them. The rule behind the calls is not given here.

Experiment [1] concerns the target Telomerase reverse transcriptase (Homo sapiens) (UniProt O14746). The experiment in a line: Inhibition of telomerase in human H1299 cells up to 100 uM by TRAP assay. It is filed as cell-based. In a few lines: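 PCR-based telomeric repeat amplification protocol (TRAP). The telomerase source was total lysate of H1299 lung cancer cells, with protein measured against BSA standards. Controls were extract without inhibitor and RNase A-treated extract.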

The next experiment concerns EKVX. The experiment in a line: Antiproliferative activity against human EKVX cells assessed as cell growth at 10 uM. Particulars: read-out: Activity. The class given is functional. Put shortly:
(§1)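 NCI 60 cell line panel, single-dose screen (10^-5 M) run by the developmental therapeutics program protocol. Results are given as growth percent of treated cells relative to untreated control cells for each line.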

A further experiment concerns SW-620. The experiment is described as follows: Antiproliferative activity against human SW620 cells assessed as cell growth at 10 uM. The class given is functional. The conditions noted are these: read-out: Activity. Put shortly: (§2)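 NCI 60 cell line panel, single dose (10^-5 M), run per the Developmental Therapeutics Program protocol (one dose mean graph). Each result is the growth percentage of treated cells relative to untreated control cells.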

In another experiment the test system is MCF7. The experiment is described as follows: Antiproliferative activity against human MCF7 cells assessed as cell growth at 10 uM. It is filed as functional. Particulars: read-out: Activity. Put shortly:
as §1

Another experiment deals with MDA-MB-468. The experiment in a line: Antiproliferative activity against human MDA-MB-468 cells assessed as cell growth at 10 uM. The class given is functional. Particulars: read-out: Activity. In a few lines:
as §1

The test system of the next experiment is SK-OV-3. The experiment is described as follows: Antiproliferative activity against human SKOV3 cells assessed as cell growth at 10 uM. The class given is functional. Particulars: read-out: Activity. Put shortly: as §1
A further experiment deals with MOLT-4. The experiment is described as follows: Antiproliferative activity against human MOLT4 cells assessed as cell growth at 10 uM. Particulars: read-out: Activity. The class given is functional. Put shortly:
as §1

Another experiment has as its system UACC-62. The experiment is described as follows: Antiproliferative activity against human UACC62 cells assessed as cell growth at 10 uM. The class given is functional. The conditions noted are these: read-out: Activity. Put shortly: as §2
For another experiment, the system named is DU-145. The experiment is described as follows: Antiproliferative activity against human DU145 cells assessed as cell growth at 10 uM. The conditions noted are these: read-out: Activity. The class given is functional. In a few lines:
as §1

The subject of another experiment is SF-539. The experiment in a line: Antiproliferative activity against human SF539 cells assessed as cell growth at 10 uM. Particulars: read-out: Activity. It is filed as functional. Put shortly: as §1
The test system of the next experiment is NCI-H226. The experiment is described as follows: Antiproliferative activity against human NCI-H226 cells assessed as cell growth at 10 uM. The class given is functional. The conditions noted are these: read-out: Activity. In a few lines: as §1
In another experiment the test system is HCT-15. The experiment is described as follows: Antiproliferative activity against human HCT15 cells assessed as cell growth at 10 uM. The class given is functional. The conditions noted are these: read-out: Activity. Put shortly: as §1
A further experiment has as its system HT-29. The experiment in a line: Antiproliferative activity against human HT-29 cells assessed as cell growth at 10 uM. Particulars: read-out: Activity. It is filed as functional. Put shortly: as §1
The test system of a further experiment is KM12. The experiment is described as follows: Antiproliferative activity against human KM12 cells assessed as cell growth at 10 uM. The class given is functional. Particulars: read-out: Activity. In a few lines:
as §1

In experiment [2] the target is Telomerase reverse transcriptase (Homo sapiens) (UniProt O14746). The experiment is described as follows: Inhibition of TERT in human H1299 cells assessed as residual transcriptional activity at 1 uM after 24 hrs by SEAP reporter gene assay; values are per cent of control.
Experiment [3] has the same target. The experiment in a line: Inhibition of TERT in human H1299 cells assessed as residual transcriptional activity at 100 uM after 24 hrs by SEAP reporter gene assay; values are per cent of control.

Chain of Telomerase reverse transcriptase (Homo sapiens) (O14746 whole entry): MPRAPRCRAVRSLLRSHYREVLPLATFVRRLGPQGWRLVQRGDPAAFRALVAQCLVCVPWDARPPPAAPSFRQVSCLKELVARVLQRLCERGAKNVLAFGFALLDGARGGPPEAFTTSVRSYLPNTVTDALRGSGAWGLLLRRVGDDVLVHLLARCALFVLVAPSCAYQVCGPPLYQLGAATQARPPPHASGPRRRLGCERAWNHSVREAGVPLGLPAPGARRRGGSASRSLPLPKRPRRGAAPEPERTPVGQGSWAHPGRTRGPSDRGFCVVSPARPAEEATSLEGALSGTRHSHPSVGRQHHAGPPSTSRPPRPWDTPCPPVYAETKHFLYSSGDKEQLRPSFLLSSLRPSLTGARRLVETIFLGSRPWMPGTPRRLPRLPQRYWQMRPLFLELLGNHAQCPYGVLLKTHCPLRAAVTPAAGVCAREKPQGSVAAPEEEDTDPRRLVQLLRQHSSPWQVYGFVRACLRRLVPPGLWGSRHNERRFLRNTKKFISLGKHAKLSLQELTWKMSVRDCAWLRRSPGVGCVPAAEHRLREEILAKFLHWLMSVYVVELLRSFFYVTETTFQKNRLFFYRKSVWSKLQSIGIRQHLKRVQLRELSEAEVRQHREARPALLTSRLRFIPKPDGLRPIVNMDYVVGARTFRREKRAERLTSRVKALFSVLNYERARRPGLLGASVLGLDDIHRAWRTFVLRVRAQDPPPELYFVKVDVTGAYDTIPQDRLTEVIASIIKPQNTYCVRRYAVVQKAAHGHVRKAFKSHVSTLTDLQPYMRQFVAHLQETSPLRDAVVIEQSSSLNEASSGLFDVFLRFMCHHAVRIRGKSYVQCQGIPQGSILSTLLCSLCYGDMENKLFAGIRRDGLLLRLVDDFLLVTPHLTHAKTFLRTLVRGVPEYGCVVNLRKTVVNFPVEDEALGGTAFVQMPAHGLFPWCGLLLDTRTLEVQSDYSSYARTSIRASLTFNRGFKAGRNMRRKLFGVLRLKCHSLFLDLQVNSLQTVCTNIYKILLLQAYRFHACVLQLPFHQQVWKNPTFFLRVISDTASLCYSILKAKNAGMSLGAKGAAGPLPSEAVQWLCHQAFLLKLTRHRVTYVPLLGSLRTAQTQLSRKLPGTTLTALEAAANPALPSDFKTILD

In the case of `O=C1c2ccccc2C(=O)c2c1ccc1nc(-c3ccc4c(c3)OCO4)[nH]c21`, the inhibition entry in [1] is “inactive”. Moreover, the growth at 10 µM was 94.2% in the experiment with EKVX; 91.9% in the experiment on SW-620; 46.5% in the experiment on MCF7; 96.4% in the experiment on MDA-MB-468; 139% in the experiment on SK-OV-3; 105% with MOLT-4. In addition, the growth at 10 µM with UACC-62 worked out at 98.1%; in the experiment on DU-145, 107%; with SF-539 it was 108%; in the experiment with NCI-H226 it was 97%; with HCT-15, 106%; with HT-29, 95.8%. The growth at 10 µM in the experiment with KM12 came out at 97.8%. Moreover, the residual activity in [2] amounted to 61%; in experiment [3] it was 34%.
Regarding `N#Cc1ccc(-c2nc3ccc4c(c3[nH]2)C(=O)c2ccccc2C4=O)cc1`, the inhibition entry in experiment [1] is “inactive”. For the same molecule, the growth at 10 µM turned out to be 99.8% with EKVX; 89.4% in the experiment with SW-620; 62.7% in the experiment with MCF7; 95% in the experiment on MDA-MB-468; 104% with SK-OV-3; 87.1% in the experiment with MOLT-4. Besides, the growth at 10 µM in the experiment on UACC-62 turned out to be 104%; in the experiment with DU-145, 97.7%; in the experiment on SF-539 it was 104%; with NCI-H226, 103%; in the experiment with HCT-15, 101%; in the experiment on HT-29 it was 86.4%. In addition, in the experiment on KM12, the growth at 10 µM came out at 98.6%. The residual activity in experiment [2] amounted to 91%; in [3], 30%.
